This note sets out measurements from ChEMBL document CHEMBL4765441, “Design, synthesis and anti-cancer activity of pyrrole-imidazole polyamides through target-downregulation of c-kit gene expression” (Eur J Med Chem, 2020).

Where a name gives a salt, the structure may show the parent alone. Active and inactive are the calls of the source. The calls are words filed in the database; no cut-off is given here.

One may read the IC50 as the concentration needed to halve the response being measured. Broadly, the inhibition is the relative decrease from the control value, in per cent. Low readings indicate little suppression, high ones strong suppression.

Experiment [1] has as its system dsDNA. The experiment is described as follows: Binding affinity to 5'-AGGGGAGGCGAGGAGGGGCGTGGCCGG-3'/3'-TCCCCTCCGCTCCTCCCCGCACCGGCC-5' dsDNA (unknown origin) at 0 to 32 uM by SYBR GOLD staining based EMSA. The format is nucleic-acid assay. The settings on record: Homo sapiens; dose 0-32 µM. A digest of the protocol:
(§1)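 Target 27-bp c-kit promoter duplex, annealed at 95 °C, then incubated overnight with or without compound in pH 7.4 buffer (10 mM Tris-HCl, 10 mM KCl, 0.1 mM EDTA). Mixtures run on 16% native polyacrylamide gel at 150 V for 3 h. Gels stained with SYBR Gold for 30 min and imaged on a gel documentation system.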
A general note: Mobility shift assays separate free from complexed probe on a gel.

The test system of experiment [2] is SGC-7901. Nature of the experiment: Induction of morphological changes in human SGC7901 cells assessed as appearance of round shaped cells at 7.5 uM incubated for 36 hrs by microscopic analysis. The class given is functional, cell-based. In a few lines:
(§2)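 Cells seeded at 2 × 10^5 per well and grown 24 h. Medium then replaced with compound-containing medium. After 36 h co-culture, morphology inspected by light microscopy.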

Experiment [3] deals with dsDNA. Nature of the experiment: Binding affinity to 5'-AGGGGAGGCGAGGAGGGGCGTGGCCGG-3'/3'-TCCCCTCCGCTCCTCCCCGCACCGGCC-5' dsDNA (unknown origin) at 1:8 DNA:compound ratio by SYBR GOLD staining based EMSA. The format is nucleic-acid assay. The settings on record: Homo sapiens. In a few lines: as §1
Experiment [4] concerns dsDNA. Nature of the experiment: Binding affinity to 5'-AGGGGAGGCGAGGAGGGGCGTGGCCGG-3'/3'-TCCCCTCCGCTCCTCCCCGCACCGGCC-5' dsDNA (unknown origin) by SYBR GOLD staining based EMSA. The class given is nucleic-acid assay. Conditions: Homo sapiens. A digest of the protocol: as §1
The subject of a further experiment is Bel-7402. Nature of the experiment: Antiproliferative activity against human Bel-7402 cells assessed as reduction in cell viability incubated for 48 hrs by xCELLigence RTCA. The format is functional, cell-based. Conditions: Bel-7402, 48 h.
A further experiment concerns MKN-45. The experiment is described as follows: Antiproliferative activity against human MKN-45 cells assessed as reduction in cell viability incubated for 48 hrs by xCELLigence RTCA. The class given is functional, cell-based. Conditions: MKN-45, 48 h.
The test system of experiment [5] is SGC-7901. The experiment is described as follows: Antiproliferative activity against human SGC7901 cells assessed as reduction in cell viability incubated for 48 hrs by xCELLigence RTCA. The format is functional, cell-based. The settings on record: SGC-7901, 48 h.
For experiment [6], the system named is A549. The experiment is described as follows: Antiproliferative activity against human A549 cells assessed as reduction in cell viability incubated for 48 hrs by xCELLigence RTCA. The format is functional, cell-based. Conditions: A549, 48 h.
Experiment [7] relates to SGC-7901. The experiment is described as follows: Inhibition of cell migration in human SGC7901 cells at 1.5 uM incubated for 48 hrs by inverted fluorescence microscope based scratch wound healing assay. The class given is functional. In a few lines:
(§3)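 20 × 10^4 cells per well grown to 80% confluence. Wound scratched with a pipette tip, washed twice with PBS and photographed under an inverted fluorescence microscope. Cells then held in serum-free medium with compound for 48 h. Migration measured as distance moved from the wound edge; mean ± SD, n = 3.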

The subject of experiment [8] is A549. The experiment is described as follows: Inhibition of cell migration in human A549 cells at 1.5 uM incubated for 48 hrs by inverted fluorescence microscope based scratch wound healing assay. The format is functional. In a few lines:
as §3

In experiment [9] the test system is SGC-7901. The experiment is described as follows: Induction of morphological changes in human SGC7901 cells assessed as cell detachment at 7.5 uM incubated for 36 hrs by microscopic analysis. The format is functional, cell-based. A digest of the protocol:
as §2

Experiment [10] relates to SGC-7901. Nature of the experiment: Induction of morphological changes in human SGC7901 cells assessed as apoptotic body formation at 7.5 uM incubated for 36 hrs by microscopic analysis. The class given is functional, cell-based. In a few lines:
as §2

The subject of experiment [11] is A549. The experiment is described as follows: Induction of morphological changes in human A549 cells assessed as cell detachment at 15 uM incubated for 36 hrs by microscopic analysis. The format is functional, cell-based. In a few lines:
as §2

Experiment [12] deals with A549. Nature of the experiment: Induction of morphological changes in human A549 cells assessed as membrane bulge at 15 uM incubated for 36 hrs by microscopic analysis. The format is functional, cell-based. In a few lines: as §2
Experiment [13] has as its system SGC-7901. The experiment is described as follows: Induction of apoptosis in human SGC7901 cells assessed as apoptotic rate at 20 uM incubated for 36 hrs by Annexin V-FITC/propidium iodide staining-based flow cytometric analysis. The format is functional.
For experiment [14], the system named is A549. The experiment is described as follows: Induction of apoptosis in human A549 cells assessed as apoptotic rate at 20 uM incubated for 36 hrs by Annexin V-FITC/propidium iodide staining-based flow cytometric analysis. The format is functional. On the technique in general: In flow cytometry, cells or beads pass a laser one at a time.
Experiment [15] has as its system SGC-7901. Nature of the experiment: Down regulation of c-kit gene expression in human SGC-7901 cells at 15 uM incubated for 36 hrs by Western blot analysis. The class given is functional, cell-based. In a few lines: (§4)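 Cells exposed to compound for 36 h, then lysed in RIPA and protein measured by BCA. 30 units of total protein separated by 10% SDS-PAGE, transferred to PVDF and blocked with 5% BSA. Primary antibodies, with β-tubulin as reference, at 4 °C; secondary 2 h; ECL detection. Bands quantified by densitometry, mean ± SD, n = 3.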
(Immunoblotting shows a protein as a band on a membrane.)

Experiment [16] relates to A549. Nature of the experiment: Down regulation of c-kit gene expression in human A549 cells at 15 uM incubated for 36 hrs by Western blot analysis. The format is functional, cell-based. In a few lines: as §4
Experiment [17] concerns dsDNA. The experiment is described as follows: Binding affinity to 5'-AGGGGAGGCGAGGAGGGGCGTGGCCGG-3'/3'-TCCCCTCCGCTCCTCCCCGCACCGGCC-5' dsDNA (unknown origin) by circular dichroism spectroscopic analysis. The settings on record: Homo sapiens. The class given is nucleic-acid assay. In a few lines: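 Target duplex annealed at 95 °C, held 24 h in pH 7.0 buffer (10 mM sodium cacodylate, 100 mM NaCl, 0.5% DMSO), then degassed. Compound titrated in at compound:DNA ratios 0.0–3.0, room temperature, 15 min equilibration per addition. CD read 225–400 nm in a 5 mm quartz cell at 100 nm/min, 5.0 nm bandwidth. Average of three parallel runs.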

For `CC(=O)Nc1cn(C)c(C(=O)Nc2cn(C)c(C(=O)NC[C@@H](O)CC(=O)Nc3cn(C)c(C(=O)Nc4cn(C)c(C(=O)NCC[C@@H](N)C(=O)Nc5cc(C(=O)Nc6cc(C(=O)NCCC(=O)Nc7cc(C(=O)Nc8cc(C(=O)NCCC(=O)NCCCN(C)C)n(C)c8)n(C)c7)n(C)c6)n(C)c5)n4)n3)n2)n1`, the outcome in the experiment with dsDNA [1] was inactive.
As to `CC(=O)Nc1cn(C)c(C(=O)Nc2cn(C)c(C(=O)Nc3cc(C(=O)Nc4cn(C)c(C(=O)NCCC(=O)Nc5cn(C)c(C(=O)Nc6cn(C)c(C(=O)NCC[C@@H](NC(=O)c7nc(NC(=O)c8nc(NC(=O)c9nccn9C)cn8C)cn7C)C(=O)Nc7cc(C(=O)Nc8cc(C(=O)NC[C@@H](O)CC(=O)Nc9cc(C(=O)Nc%10cn(C)c(C(=O)Nc%11cc(C(=O)Nc%12cc(C(=O)NCCC(=O)NCCCN(C)C)n(C)c%12)n(C)c%11)n%10)n(C)c9)n(C)c8)n(C)c7)n6)n5)n4)n(C)c3)n2)n1.Cl.Cl`, the result in the experiment on SGC-7901 [2], in the experiment on dsDNA [3], with SGC-7901 [9], in the experiment on SGC-7901 [10], in the experiment on A549 [11] and in the experiment on A549 [12] was Active. In addition, the result in the experiment on SGC-7901 [15], in the experiment on A549 [16] and in the experiment on dsDNA [17] was Active. In addition, the Activity result in the experiment with dsDNA [4] is “Dose-dependent effect”; with SGC-7901 [13], 53.3%; in the experiment with A549 [14], 47.9%. The IC50 came out at 14.9 µM with Bel-7402, 19.9 µM with MKN-45, 6.05 µM in the experiment with SGC-7901 [5] and 7.93 µM in the experiment with A549 [6]. Further, the inhibition at 1.5 µM came out at 80.8% in the experiment with SGC-7901 [7] and 73.5% with A549 [8].
As for `CC(=O)Nc1cn(C)c(C(=O)Nc2cn(C)c(C(=O)NCCC(=O)Nc3cn(C)c(C(=O)Nc4cn(C)c(C(=O)NCC[C@@H](N)C(=O)Nc5cc(C(=O)Nc6cc(C(=O)NC[C@@H](O)CC(=O)Nc7cc(C(=O)Nc8cc(C(=O)NCCC(=O)NCCCN(C)C)n(C)c8)n(C)c7)n(C)c6)n(C)c5)n4)n3)n2)n1`, in the experiment on dsDNA [1], the outcome was inactive.
Turning to `CC(=O)Nc1cn(C)c(C(=O)Nc2cn(C)c(C(=O)Nc3cn(C)c(C(=O)NCCC(=O)Nc4cn(C)c(C(=O)Nc5cn(C)c(C(=O)NCC[C@@H](N)C(=O)Nc6cc(C(=O)Nc7cc(C(=O)NC[C@@H](O)CC(=O)Nc8cc(C(=O)Nc9cc(C(=O)Nc%10cc(C(=O)NCCC(=O)NCCCN(C)C)n(C)c%10)n(C)c9)n(C)c8)n(C)c7)n(C)c6)n5)n4)n3)n2)n1`, the outcome in the experiment on dsDNA [1] was inactive.
`Cc1ccc(NC(=O)c2ccc(CN3CCN(C)CC3)cc2)cc1Nc1nccc(-c2cccnc2)n1` [IMATINIB MESYLATE]: the IC50 in the experiment with Bel-7402 was 55.5 µM; in the experiment on MKN-45, 12.2 µM; with SGC-7901 [5], 0.208 µM; in the experiment on A549 [6], 1.87 µM.
